How the values were obtained:
[1] = system: CDK12/13; details: live HeLa S3 cells, 4 h; cyclin K as proxy
[2] = molecular target: T1, CDK7 (Homo sapiens, UniProt P50613); assay: target engagement pulldown, live HeLa S3 cells, THZ1-DTB; format: cell-based; details: 4 h, Western blot
[3] = molecular target: T2, PRKCQ (Homo sapiens, UniProt Q04759); assay: as above; format: cell-based; details: 4 h, Western blot
[4] = molecular target: T3, PKN3 (Homo sapiens, UniProt Q6P5Z2); assay: as above; format: cell-based; details: 4 h, Western blot
T3 sequence (Q6P5Z2 whole entry): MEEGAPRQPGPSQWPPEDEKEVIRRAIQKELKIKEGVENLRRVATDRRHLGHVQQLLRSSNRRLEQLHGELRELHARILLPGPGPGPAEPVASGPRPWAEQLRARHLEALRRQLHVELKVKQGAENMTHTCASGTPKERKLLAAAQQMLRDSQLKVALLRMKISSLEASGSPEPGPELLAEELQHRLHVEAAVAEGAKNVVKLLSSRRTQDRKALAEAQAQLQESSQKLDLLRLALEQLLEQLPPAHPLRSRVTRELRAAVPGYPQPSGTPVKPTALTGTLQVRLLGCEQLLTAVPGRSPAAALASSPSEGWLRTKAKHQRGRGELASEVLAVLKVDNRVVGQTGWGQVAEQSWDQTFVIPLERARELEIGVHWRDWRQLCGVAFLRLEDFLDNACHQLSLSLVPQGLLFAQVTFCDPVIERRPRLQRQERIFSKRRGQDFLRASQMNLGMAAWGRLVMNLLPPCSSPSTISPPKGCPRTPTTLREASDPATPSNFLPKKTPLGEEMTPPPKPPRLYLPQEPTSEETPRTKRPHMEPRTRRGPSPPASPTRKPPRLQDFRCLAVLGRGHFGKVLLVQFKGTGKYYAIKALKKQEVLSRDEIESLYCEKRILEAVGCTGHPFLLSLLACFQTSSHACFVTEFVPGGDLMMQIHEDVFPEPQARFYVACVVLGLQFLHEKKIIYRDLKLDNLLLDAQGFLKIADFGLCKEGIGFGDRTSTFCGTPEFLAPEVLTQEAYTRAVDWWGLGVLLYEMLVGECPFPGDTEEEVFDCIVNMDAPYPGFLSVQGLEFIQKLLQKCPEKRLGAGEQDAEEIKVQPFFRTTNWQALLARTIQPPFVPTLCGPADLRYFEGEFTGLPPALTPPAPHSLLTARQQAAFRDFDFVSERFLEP

[5] = molecular target: T3, PKN3; assay: in vitro PKN3 kinase assay; format: biochemical; details: for time-dependent inhibition of PKN3: fixed inhibitor concentration 1 μM, preincubation 0 to 120 min
How it was run: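 Enzyme was preincubated with test compound 30 min, then reacted 30 min at RT with 68 µM ATP plus 1 µCi [γ-32P]ATP. TCA stop, phosphocellulose capture, phosphoric-acid washes, scintillation counting. IC50 came from a 7-point dose-response. Time course used 1 µM compound with 0–120 min preincubation.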

[6] = molecular target: PKN3 at C840 (Homo sapiens, UniProt Q6P5Z2); assay: CITe-Id, HeLa S3 lysates, THZ1-DTB; format: binding; details: competition with 2 μM THZ1-DTB
PKN3 at C840, sequence (Q6P5Z2 whole entry): as above
How it was run: (§1)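 Precleared on streptavidin resin 1 h at 4 °C, split four ways. DMSO or rising test-compound doses for 1 h at RT, then 2 µM desthiobiotin probe at 4 °C for 18 h. Urea denaturation, DTT/IAA, tryptic digest. Streptavidin-enriched probe peptides were iTRAQ-labelled for RP-SAX-RP LC–MS/MS. Slope of reporter ratios (vs DMSO) against concentration scored each cysteine. Hits exceeded 2 SD over the mean of 527 sites; biological replicates.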

[7] = molecular target: protein kinase C theta (PRKCQ) at C661 (Homo sapiens, UniProt Q04759); assay: CITe-Id, HeLa S3 lysates, THZ1-DTB; format: binding; details: competition with 2 μM THZ1-DTB
protein kinase C theta (PRKCQ) at C661, sequence (Q04759 whole entry): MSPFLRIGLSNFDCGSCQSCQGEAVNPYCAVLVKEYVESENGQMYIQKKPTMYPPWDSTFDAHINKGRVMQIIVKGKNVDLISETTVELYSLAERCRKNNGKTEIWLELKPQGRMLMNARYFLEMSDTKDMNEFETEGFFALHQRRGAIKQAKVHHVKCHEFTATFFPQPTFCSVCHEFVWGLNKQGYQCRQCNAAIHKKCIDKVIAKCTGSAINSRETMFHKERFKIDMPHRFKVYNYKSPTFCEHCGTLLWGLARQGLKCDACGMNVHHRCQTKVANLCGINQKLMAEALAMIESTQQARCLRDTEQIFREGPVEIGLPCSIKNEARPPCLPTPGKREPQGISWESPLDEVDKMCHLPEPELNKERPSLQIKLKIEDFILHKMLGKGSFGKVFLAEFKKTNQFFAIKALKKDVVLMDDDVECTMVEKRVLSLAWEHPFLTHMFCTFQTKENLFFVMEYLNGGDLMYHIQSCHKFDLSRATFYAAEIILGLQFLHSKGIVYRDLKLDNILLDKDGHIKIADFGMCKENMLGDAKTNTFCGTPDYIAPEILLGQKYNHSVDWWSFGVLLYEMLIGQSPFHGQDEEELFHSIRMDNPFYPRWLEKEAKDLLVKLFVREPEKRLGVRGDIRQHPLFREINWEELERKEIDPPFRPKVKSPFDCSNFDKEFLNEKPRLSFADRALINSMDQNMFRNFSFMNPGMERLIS
How it was run: as §1

[8] = molecular target: T1, CDK7; assay: CITe-Id, HeLa S3 lysates, THZ1-DTB; format: binding; details: competition with 2 μM THZ1-DTB
How it was run: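 Aliquots pretreated with DMSO or increasing test compound concentrations for 1 h at RT, then 2 μM desthiobiotin probe for 18 h at 4 °C. Denatured, reduced, alkylated, trypsin-digested; probe peptides streptavidin-enriched, iTRAQ-labelled, LC–MS/MS. Cysteine reporter ratios versus the DMSO channel were regressed against concentration, and the slope was taken as the dose response.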

[9] = molecular target: CDK12 (Homo sapiens, UniProt Q9NYV4); assay: CITe-Id, HeLa S3 lysates, THZ1-DTB; format: binding; details: competition with 2 μM THZ1-DTB
How it was run: as §1

[10] = molecular target: CDK13 (Homo sapiens, UniProt Q14004); assay: CITe-Id, HeLa S3 lysates, THZ1-DTB; format: binding; details: competition with 2 μM THZ1-DTB
How it was run: as §1

[11] = molecular target: T3, PKN3; assay: PKN3 in vitro phosphorylation of candidate substrate synthetic peptides; format: biochemical; details: pretreatment 1 μM for 30 min
How it was run: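 Recombinant PKN3 (25 ng) was preincubated with test compound at 1 μM for 30 min. Reactions ran 1 h at 37 °C and were stopped with 1% acetic acid. Peptides were desalted and read by MALDI TOF/TOF. Percent phosphorylation was inferred from the loss of unphosphorylated signal against a no-ATP control; four replicates.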

[12] = system: cysteine residues across the proteome; assay: CITe-Id proteome-wide, HeLa S3 lysates; format: binding, human
How it was run: as §1

[13] = molecular target: T2, PRKCQ; assay: SelectScreen kinase assay; format: biochemical; details: 10-dose titration
[14] = molecular target: glycogen synthase kinase 3B (GSK3B) at C14 (Homo sapiens, UniProt P49841); assay: CITe-Id, HeLa S3 lysates, THZ1-DTB; format: binding; details: competition with 2 μM THZ1-DTB
glycogen synthase kinase 3B (GSK3B) at C14, sequence (P49841 whole entry): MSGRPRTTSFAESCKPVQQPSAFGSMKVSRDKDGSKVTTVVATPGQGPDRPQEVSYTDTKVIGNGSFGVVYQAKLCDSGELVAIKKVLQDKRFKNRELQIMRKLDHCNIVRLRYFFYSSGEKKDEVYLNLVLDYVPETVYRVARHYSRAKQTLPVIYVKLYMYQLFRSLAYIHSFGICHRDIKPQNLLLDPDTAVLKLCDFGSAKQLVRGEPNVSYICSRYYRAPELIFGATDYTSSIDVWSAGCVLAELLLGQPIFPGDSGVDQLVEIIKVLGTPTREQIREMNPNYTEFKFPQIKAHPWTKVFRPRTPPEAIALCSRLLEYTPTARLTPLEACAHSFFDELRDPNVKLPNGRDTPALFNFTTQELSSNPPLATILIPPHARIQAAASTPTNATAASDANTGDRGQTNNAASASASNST
How it was run: as §1

[15] = molecular target: T4, CYP1B1 (Homo sapiens, UniProt Q16678); assay: CITe-Id, HeLa S3 lysates, THZ1-DTB; format: binding; details: competition with 2 μM THZ1-DTB
T4 sequence (Q16678 1-543): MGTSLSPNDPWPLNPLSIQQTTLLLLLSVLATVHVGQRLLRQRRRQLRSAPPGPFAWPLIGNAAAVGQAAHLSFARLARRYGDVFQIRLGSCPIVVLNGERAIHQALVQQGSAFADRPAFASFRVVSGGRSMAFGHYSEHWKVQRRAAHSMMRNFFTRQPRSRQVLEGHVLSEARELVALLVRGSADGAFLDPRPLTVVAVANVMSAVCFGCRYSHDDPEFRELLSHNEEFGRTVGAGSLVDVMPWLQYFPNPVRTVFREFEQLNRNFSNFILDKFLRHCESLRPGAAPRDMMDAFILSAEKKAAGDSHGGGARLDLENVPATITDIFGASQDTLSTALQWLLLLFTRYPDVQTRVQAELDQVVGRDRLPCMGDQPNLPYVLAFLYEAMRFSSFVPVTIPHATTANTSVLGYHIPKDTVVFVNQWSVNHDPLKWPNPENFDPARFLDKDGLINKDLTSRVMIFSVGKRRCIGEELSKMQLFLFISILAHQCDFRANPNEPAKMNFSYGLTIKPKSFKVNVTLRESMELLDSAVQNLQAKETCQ
How it was run: as §1

T1 sequence (P50613 2-346 limits assumed): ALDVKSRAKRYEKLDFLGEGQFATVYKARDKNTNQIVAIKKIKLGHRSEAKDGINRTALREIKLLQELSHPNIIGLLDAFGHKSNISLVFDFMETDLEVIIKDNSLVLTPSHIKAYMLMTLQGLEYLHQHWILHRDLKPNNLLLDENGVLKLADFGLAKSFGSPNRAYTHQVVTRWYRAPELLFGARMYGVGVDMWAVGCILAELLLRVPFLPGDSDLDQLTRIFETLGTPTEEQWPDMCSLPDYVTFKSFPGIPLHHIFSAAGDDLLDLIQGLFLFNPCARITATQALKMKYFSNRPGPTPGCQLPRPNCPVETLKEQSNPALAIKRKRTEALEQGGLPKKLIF
T1 sequence (P51946 whole entry partner): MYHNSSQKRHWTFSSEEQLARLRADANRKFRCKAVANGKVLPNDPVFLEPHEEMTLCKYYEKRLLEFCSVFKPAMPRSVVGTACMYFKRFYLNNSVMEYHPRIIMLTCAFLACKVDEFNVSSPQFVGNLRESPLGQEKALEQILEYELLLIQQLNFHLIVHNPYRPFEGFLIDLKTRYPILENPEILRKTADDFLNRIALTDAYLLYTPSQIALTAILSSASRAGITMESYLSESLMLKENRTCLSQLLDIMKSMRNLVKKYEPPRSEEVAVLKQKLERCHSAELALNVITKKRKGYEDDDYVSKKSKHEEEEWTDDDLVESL
T1 sequence (P51948 whole entry partner): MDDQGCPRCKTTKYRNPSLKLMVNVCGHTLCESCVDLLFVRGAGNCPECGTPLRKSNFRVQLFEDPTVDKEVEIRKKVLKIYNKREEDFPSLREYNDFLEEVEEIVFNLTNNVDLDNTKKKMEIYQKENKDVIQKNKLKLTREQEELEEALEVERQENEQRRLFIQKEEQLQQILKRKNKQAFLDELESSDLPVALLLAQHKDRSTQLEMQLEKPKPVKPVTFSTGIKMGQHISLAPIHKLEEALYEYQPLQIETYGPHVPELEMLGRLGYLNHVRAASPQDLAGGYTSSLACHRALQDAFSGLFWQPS
T2 sequence (Q04759 whole entry): as the sequence (Q04759 whole entry) above

SMILES	competition for CDK12/13 against THZ1-DTB pulldown [1]	competition for CDK7 against THZ1-DTB pulldown [2]	competition for PRKCQ against THZ1-DTB pulldown [3]	competition for PKN3 against THZ1-DTB pulldown [4]	time-dependent inhibition of PKN3 [5]	potency against PKN3 relative to THZ1 (fold less potent) ([5]; fixed time-point format)	competitive dose-response at PKN3 C840 [6]	competitive dose-response at PRKCQ C661 [7]	competitive dose-response at CDK7 cysteine [8]	IC50 ([5]; read-out: IC50 against PKN3, fixed time-point format, 30 min preincubation) [nM]	competitive dose-response at CDK12 cysteine [9]	competitive dose-response at CDK13 cysteine [10]	PKN3-mediated phosphorylation of EXOC2 (S432) peptide [11]	PKN3-mediated phosphorylation of LAD1 (S375) peptide [11]	number of cysteine residues with dose-dependent competitive binding [12]	potency against PRKCQ [13]	competitive dose-response at GSK3B C14 [14]	competitive dose-response at CYP1B1 [15]
CN(C)CCCC(=O)Nc1ccc(C(=O)Nc2cccc(Nc3ncc(Cl)c(-c4c[nH]c5ccccc45)n3)c2)cc1 [THZ1-R]	competed poorly	competed poorly	competed poorly	competed poorly	did not show time-dependent inhibition	more than 50 fold	–	–	–	–	–	–	–	–	–	–	–	–
CN(C)C/C=C/C(=O)Nc1ccc(C(=O)Nc2cccc(Nc3ncc(Cl)c(-c4c[nH]c5ccccc45)n3)c2)cc1 [THZ1]	–	strong competition	–	–	time dependent	–	dose-dependent THZ1 competitive binding	dose-dependent THZ1 competitive binding	dose-dependent competitive binding	72	dose-dependent competitive binding	dose-dependent competitive binding	partially blocked	partially blocked	eight	weak potency	dose-dependent THZ1 competitive binding	–
CN(C)C/C=C/C(=O)Nc1ccc(C(=O)N2CCC[C@@H](Nc3ncc(Cl)c(-c4c[nH]c5ccccc45)n3)C2)cc1 [THZ531]	–	–	–	–	–	–	little or no reactivity	little or no reactivity	–	–	–	–	–	–	–	–	gaining some activity	little or no reactivity
